Tests used:
[1] = system: Human immunodeficiency virus 1; test: Resistance index, ratio of ID50 for reverse transcriptase K103N mutant to IC50 for wild-type HIV1 sreverse transcriptase
How it was run: (§1)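 Recombinant wt and K103N, L100I or Y181I HIV-1 RT (>95% pure), 2-4 nM. RNA-dependent DNA polymerase assay on 0.5 µg poly(rA)/oligo(dT) 10:1 (0.3 µM 3'-OH ends) with 10 µM [3H]-dTTP and 8% final DMSO. Aliquots taken every 2 min. Inhibitor range 0.2-5× ID50, fitted to a noncompetitive model. Fold resistance is mutant ID50 divided by wt ID50.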

[2] = system: Human immunodeficiency virus 1; test: Resistance index, ratio of EC50 for drug-resistant HIV1 isolate with reverse transcriptase Y181C mutation to EC50 for wild type HIV1 NL4-3; type: functional
How it was run: (§2)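 Fold resistance is the EC50 against the K103N, Y181C or Y188L mutant strain divided by the EC50 against wt NL4-3. Each EC50 is from MT-4 cells infected in the presence of different drug concentrations, with viability read by MTT at day 5 postinfection.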

[3] = system: Human immunodeficiency virus type 1 reverse transcriptase (Human immunodeficiency virus 1), Q72547 [Y181I]
[4] = Cytotoxicity against human MT4 cells by MTT assay; type: cell-based
How it was run: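 Mock-infected MT-4 cells were exposed to a range of compound concentrations. Viability was read by MTT at day 5. CC50 is the concentration that kills 50% of uninfected cells. The top concentration was limited by compound precipitation in culture medium. Means ± SD from at least two or three experiments.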

[5] = Selectivity index, ratio of CC50 for human MT4 cells to EC50 for HIV1 NL4-3; type: toxicity, cell-based; settings: read-out: Ratio CC50/EC50
How it was run: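 Computed as CC50/EC50. CC50 comes from MTT viability of mock-infected MT-4 cells and EC50 from MTT protection of NL4-3-infected MT-4 cells, both read at day 5.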

[6] = system: Human immunodeficiency virus type 1 reverse transcriptase (Human immunodeficiency virus 1), Q72547 [K103N]
[7] = system: Human immunodeficiency virus 1; test: Resistance index, ratio of ID50 for reverse transcriptase L100I mutant to IC50 for wild-type HIV1 reverse transcriptase; how it was run: as §1
[8] = system: Human immunodeficiency virus 1; test: Antiviral activity against HIV1 isolates with reverse transcriptase Y188L mutation in human MT4 cells assessed as inhibition of virus-induced cytopathogenicity by MTT assay; type: functional, organism-based; settings: Human immunodeficiency virus 1, MT4
How it was run: (§3)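 MT-4 lymphoid cells infected with HIV-1 carrying RT K103N, Y181C or Y188L, in the presence of different drug concentrations. Viable cells counted at day 5 postinfection by MTT colorimetric assay. EC50 is the concentration that inhibits 50% of the HIV-induced cytopathic effect.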

[9] = system: Human immunodeficiency virus 1; test: Antiviral activity against HIV1 NL4-3 in human MT4 cells assessed as inhibition of virus-induced cytopathogenicity by MTT assay; type: functional, organism-based; settings: Human immunodeficiency virus 1, NL4-3, MT4
How it was run: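 MT-4 lymphoid cells infected with wild-type HIV-1 NL4-3 in the presence of a range of compound concentrations. Viable cells were counted by MTT colorimetric read-out at day 5 post-infection. EC50 is the concentration giving 50% protection from virus-induced cytopathic effect. Means ± SD from at least two or three experiments.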

[10] = system: Human immunodeficiency virus 1; test: Antiviral activity against HIV1 isolates with reverse transcriptase Y181C mutation in human MT4 cells assessed as inhibition of virus-induced cytopathogenicity by MTT assay; type: functional, organism-based; settings: Human immunodeficiency virus 1, MT4; how it was run: as §3
[11] = target: Human immunodeficiency virus type 1 reverse transcriptase (Human immunodeficiency virus 1) (UniProt Q72547)
[12] = system: Human immunodeficiency virus 1; test: Antiviral activity against HIV1 isolates with reverse transcriptase K103N mutation in human MT4 cells assessed as inhibition of virus-induced cytopathogenicity by MTT assay; type: functional, organism-based; settings: Human immunodeficiency virus 1, MT4; how it was run: as §3
[13] = system: Human immunodeficiency virus type 1 reverse transcriptase (Human immunodeficiency virus 1), Q72547 [L100I]
[14] = system: Human immunodeficiency virus 1; test: Resistance index, ratio of EC50 for drug-resistant HIV1 isolate with reverse transcriptase K103N mutation to EC50 for wild type HIV1 NL4-3; type: functional; how it was run: as §2
[15] = system: Human immunodeficiency virus 1; test: Resistance index, ratio of ID50 for reverse transcriptase Y181I mutant to IC50 for wild-type HIV1 reverse transcriptase; how it was run: as §1
[16] = system: Human immunodeficiency virus 1; test: Resistance index, ratio of EC50 for drug-resistant HIV1 isolate with reverse transcriptase Y188L mutation to EC50 for wild type HIV1 NL4-3; type: functional; how it was run: as §2

SMILES | Ratio [1] | Ratio EC50 [2] | ID50 [3] [µM] | CC50 [4] [µM] | selectivity ratio [5] | ID50 [6] [µM] | Ratio [7] | EC50 [8] [µM] | EC50 [9] [µM] | EC50 [10] [µM] | ID50 [11] [µM] | EC50 [12] [µM] | ID50 [13] [µM] | Ratio EC50 [14] | Ratio [15] | Ratio EC50 [16]
CC(C)c1c(Cc2c(F)cccc2F)nc(SCC(=O)c2ccccc2)[nH]c1=O | 198 | 120 | > 40 | > 60 | > 30000 | 1.58 | 600 | > 60 | 0.002 | 0.24 | 0.008 | 4.46 | 4.8 | 2230 | – | –
COc1ccc(CSc2nc(Cc3c(Cl)cccc3Cl)c(C)c(=O)[nH]2)cc1 | 25500 | – | – | 32 | 4570 | – | – | > 32 | – | – | – | – | – | 671 | 37500 | –
COc1ccc(C(=O)CSc2nc(Cc3c(F)cccc3F)c(C(C)C)c(=O)[nH]2)cc1 | 1440 | 33 | > 40 | 33 | 16500 | 37.3 | – | 14.7 | 0.002 | 0.067 | 0.026 | 17.5 | > 40 | 8750 | – | 7350
CCc1c(Cc2c(F)cccc2Cl)nc(SCC(=O)c2ccc(OC)cc2)[nH]c1=O | – | 42 | > 40 | > 11 | > 550 | > 40 | 414 | > 11 | 0.02 | 0.84 | 0.007 | 4.16 | 2.9 | 208 | – | –
CCc1c(Cc2c(F)cccc2F)nc(SCC(=O)c2ccccc2)[nH]c1=O | 86 | 17 | 0.82 | 56 | 4670 | 3.7 | 126 | > 56 | 0.012 | 0.2 | 0.043 | 1.3 | 5.4 | 108 | 19 | –
Cc1c(Cc2c(F)cccc2Cl)nc(SCC(=O)c2ccccc2)[nH]c1=O | 1920 | 37 | 1.2 | > 12 | > 267 | 23 | 275 | > 12 | 0.045 | 1.68 | 0.012 | 9.48 | 3.3 | 211 | 100 | –
CCc1c(Cc2c(F)cccc2F)nc(SCC(=O)c2ccc(F)cc2)[nH]c1=O | 60 | 38 | 0.51 | > 60 | > 3160 | 3.65 | 113 | > 60 | 0.019 | 0.72 | 0.061 | 5.14 | 6.9 | 270 | 8 | –
Cc1c(Cc2c(F)cccc2F)nc(SCC(=O)c2ccccc2)[nH]c1=O | 32 | 35 | 1.68 | 65 | 4330 | 10.4 | 38 | > 65 | 0.015 | 0.52 | 0.33 | 19 | 12.7 | 1267 | 5 | –
CCc1c(Cc2c(F)cccc2Cl)nc(SCC(=O)c2ccc(F)cc2)[nH]c1=O | 50 | 386 | 0.38 | > 57 | > 11400 | 1.64 | 170 | > 57 | 0.005 | 1.93 | 0.033 | 4.14 | 5.6 | 828 | 12 | –
COc1ccc(CCSc2nc(Cc3c(Cl)cccc3Cl)c(C)c(=O)[nH]2)cc1 | 123 | – | – | > 57 | > 407000 | – | – | – | < 0.00014 | – | – | – | – | 6214 | 58 | 49286
Cc1c(Cc2c(F)cccc2Cl)nc(SCC(=O)c2ccc(F)cc2)[nH]c1=O | 30 | 140 | 0.7 | > 59 | > 29500 | 5.35 | 49 | > 59 | 0.002 | 0.28 | 0.18 | 8.72 | 8.8 | 4360 | 4 | –
Cc1c(Cc2c(F)cccc2F)nc(SCC(=O)c2ccc(F)cc2)[nH]c1=O | 29 | 14 | 1.71 | > 62 | > 2480 | 12 | 96 | > 62 | 0.025 | 0.35 | 0.41 | > 62 | 39.2 | – | 4 | –
Cc1ccnc2c1NC(=O)c1cccnc1N2C1CC1 [NEVIRAPINE] | 17 | – | – | > 7 | > 54 | – | 22 | > 7 | 0.13 | > 7 | – | 4.96 | – | 38 | 87 | –
